Format in all cases: functional
The test system of one assay is A549. In words: Growth inhibition of human A549/ATCC cells assessed as growth percentage at 10 uM incubated for 48 hrs by sulforhodamine B assay relative to control. The conditions noted are these: A549, 48 h, read-out: Activity. The gist of the method: (§1)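 NCI-60 one-dose screen: cells in RPMI 1640 with 5% FBS and 2 mM L-glutamine, plated at 5,000–40,000 cells/well and preincubated 24 h at 37 °C, 5% CO2. Compound is added from a DMSO stock to a final 10 µM and incubated 48 h. Cells are TCA-fixed and stained with sulforhodamine B, read at 515 nm. Output is % growth versus untreated control, with a time-zero plate.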

The test system of the next assay is PC-3. In words: Growth inhibition of human PC3 cells assessed as growth percentage at 10 uM incubated for 48 hrs by sulforhodamine B assay relative to control. The conditions noted are these: PC-3, 48 h, read-out: Activity. Put shortly: (§2)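 NCI-60 single-dose screen. Cells were grown in RPMI 1640 with 5% FBS and 2 mM L-glutamine and plated at 5,000–40,000 cells/well. After an overnight preincubation at 37 °C in 5% CO2, compound was added at a final 10 µM from a DMSO stock, with DMSO/PBS controls. After 48 h, cells were TCA-fixed and stained with 0.4% SRB, and absorbance was read at 515 nm. Growth is given as a percentage of untreated control.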
In general terms: Sulforhodamine B stains cellular protein and so reports cell mass.

A further assay concerns TK-10. In words: Growth inhibition of human TK10 cells assessed as growth percentage at 10 uM incubated for 48 hrs by sulforhodamine B assay relative to control. The following applies: TK-10, 48 h, read-out: Activity. Put shortly:
as §2

Another assay has as its system CCRF-CEM. The experiment in a line: Growth inhibition of human CCRF-CEM cells assessed as growth percentage at 10 uM incubated for 48 hrs by sulforhodamine B assay relative to control. The following applies: read-out: Activity. The gist of the method:
as §1

The subject of a further assay is Hs-578T. In words: Growth inhibition of human Hs 578T cells assessed as growth percentage at 10 uM incubated for 48 hrs by sulforhodamine B assay relative to control. The conditions noted are these: read-out: Activity. Put shortly: (§3)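 NCI-60 one-dose screen. Cells in RPMI 1640 with 5% FBS and 2 mM L-glutamine, seeded at 5,000–40,000 cells/well according to doubling time, and preincubated overnight at 37 °C, 5% CO2. A time-zero plate was TCA-fixed at drug addition. Compound from DMSO stock, final 10 µM, 48 h; DMSO vehicle controls. Fixation with TCA, 10% final (16% for suspension cells). SRB stain, Tris solubilization, A515. Result given as % growth versus untreated cells.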

The subject of the next assay is HL-60(TB). The experiment in a line: Growth inhibition of human HL-60(TB) cells assessed as growth percentage at 10 uM incubated for 48 hrs by sulforhodamine B assay relative to control. The following applies: HL-60, 48 h, read-out: Activity. Put shortly: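 NCI-60 single-dose screen. Cells in RPMI 1640 with 5% FBS and 2 mM L-glutamine are plated at 5,000–40,000 cells/well and preincubated overnight at 37 °C, 5% CO2. Compound is added from a DMSO stock at 10 µM final for 48 h. Cells are TCA-fixed (suspension cells 16% final) and stained with SRB. Absorbance is read at 515 nm, and percentage growth is calculated against untreated controls with a time-zero plate.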

Another assay has as its system K562. The experiment in a line: Growth inhibition of human K562 cells assessed as growth percentage at 10 uM incubated for 48 hrs by sulforhodamine B assay relative to control. The conditions noted are these: K562, 48 h, read-out: Activity. The gist of the method: as §3
A further assay has as its system MOLT-4. The experiment in a line: Growth inhibition of human MOLT4 cells assessed as growth percentage at 10 uM incubated for 48 hrs by sulforhodamine B assay relative to control. The conditions noted are these: MOLT-4, 48 h, read-out: Activity. The gist of the method:
as §3

A further assay relates to MCF7. The experiment in a line: Growth inhibition of human MCF7 cells assessed as growth percentage at 10 uM incubated for 48 hrs by sulforhodamine B assay relative to control. The conditions noted are these: MCF7, 48 h, read-out: Activity. Put shortly: as §3
The next assay has as its system HCT-116. The experiment in a line: Growth inhibition of human HCT116 cells assessed as growth percentage at 10 uM incubated for 48 hrs by sulforhodamine B assay relative to control. The following applies: HCT-116, 48 h, read-out: Activity. The gist of the method: as §1
The test system of another assay is SW-620. In words: Growth inhibition of human SW620 cells assessed as growth percentage at 10 uM incubated for 48 hrs by sulforhodamine B assay relative to control. The conditions noted are these: SW-620, 48 h, read-out: Activity. Put shortly:
as §2

Another assay concerns UO-31. In words: Growth inhibition of human UO31 cells assessed as growth percentage at 10 uM incubated for 48 hrs by sulforhodamine B assay relative to control. The following applies: UO-31, 48 h, read-out: Activity. The gist of the method:
as §2

In the next assay the test system is COLO 205. In words: Growth inhibition of human COLO205 cells assessed as growth percentage at 10 uM incubated for 48 hrs by sulforhodamine B assay relative to control. The following applies: COLO 205, 48 h, read-out: Activity. Put shortly:
as §1

In the next assay the test system is SK-MEL-5. In words: Growth inhibition of human SK-MEL-5 cells assessed as growth percentage at 10 uM incubated for 48 hrs by sulforhodamine B assay relative to control. The conditions noted are these: SK-MEL-5, 48 h, read-out: Activity. Put shortly:
as §2

The subject of the next assay is IGROV-1. In words: Growth inhibition of human IGROV1 cells assessed as growth percentage at 10 uM incubated for 48 hrs by sulforhodamine B assay relative to control. The conditions noted are these: IGROV-1, 48 h, read-out: Activity. The gist of the method: as §3
The next assay concerns U-251. In words: Growth inhibition of human U251 cells assessed as growth percentage at 10 uM incubated for 48 hrs by sulforhodamine B assay relative to control. The conditions noted are these: U-251, 48 h, read-out: Activity. Put shortly: as §2
The subject of a further assay is CAKI-1. The experiment in a line: Growth inhibition of human Caki1 cells assessed as growth percentage at 10 uM incubated for 48 hrs by sulforhodamine B assay relative to control. The following applies: CAKI-1, 48 h, read-out: Activity. Put shortly: as §1
For a further assay, the system named is HT-29. The experiment in a line: Growth inhibition of human HT-29 cells assessed as growth percentage at 10 uM incubated for 48 hrs by sulforhodamine B assay relative to control. The conditions noted are these: HT-29, 48 h, read-out: Activity. The gist of the method:
as §3

A further assay relates to NCI-H226. In words: Growth inhibition of human NCI-H226 cells assessed as growth percentage at 10 uM incubated for 48 hrs by sulforhodamine B assay relative to control. The conditions noted are these: NCI-H226, 48 h, read-out: Activity. The gist of the method:
as §3

A further assay deals with SNB-75. The experiment in a line: Growth inhibition of human SNB75 cells assessed as growth percentage at 10 uM incubated for 48 hrs by sulforhodamine B assay relative to control. The following applies: SNB-75, 48 h, read-out: Activity. Put shortly: as §2
For another assay, the system named is SF-539. In words: Growth inhibition of human SF539 cells assessed as growth percentage at 10 uM incubated for 48 hrs by sulforhodamine B assay relative to control. The conditions noted are these: SF-539, 48 h, read-out: Activity. The gist of the method:
as §2

In another assay the test system is MDA-MB-468. The experiment in a line: Growth inhibition of human MDA-MB-468 cells assessed as growth percentage at 10 uM incubated for 48 hrs by sulforhodamine B assay relative to control. The following applies: MDA-MB-468, 48 h, read-out: Activity. The gist of the method: as §3
For the next assay, the system named is MDA-MB-435. The experiment in a line: Growth inhibition of human MDA-MB-435 cells assessed as growth percentage at 10 uM incubated for 48 hrs by sulforhodamine B assay relative to control. The following applies: MDA-MB-435, 48 h, read-out: Activity. Put shortly: as §3
For another assay, the system named is M14. In words: Growth inhibition of human M14 cells assessed as growth percentage at 10 uM incubated for 48 hrs by sulforhodamine B assay relative to control. The following applies: M14, 48 h, read-out: Activity. Put shortly:
as §3

As for `CC1=C(C(=O)OC(C)C)C(c2ccc3c(c2)OCO3)NC(=O)N1` (racemic), the growth at 10 µM in the assay with A549 turned out to be 106%; in the assay on PC-3 it was 101%; in the assay on TK-10 it was 98.8%; with CCRF-CEM it was 113%; with Hs-578T, 102%; in the assay with HL-60(TB), 108%. For the same compound, the growth at 10 µM was 119% in the assay with K562; 108% with MOLT-4; 96.5% in the assay on MCF7; 96.4% in the assay with HCT-116; 109% in the assay on SW-620; 84.9% with UO-31. Besides, the growth at 10 µM with COLO 205 is 124%; with SK-MEL-5, 97.6%; in the assay on IGROV-1 it was 101%; with U-251 it was 100%; in the assay with CAKI-1, 93.9%; in the assay on HT-29, 103%. Moreover, the growth at 10 µM stood at 101% in the assay with NCI-H226; 105% in the assay with SNB-75; 100% with SF-539; 104% in the assay on MDA-MB-468; 110% in the assay on MDA-MB-435; 104% with M14.

As for `O=C1NC2=C(C(=O)c3ccccc32)C(c2ccc3c(c2)OCO3)N1` (racemic), the growth at 10 µM in the assay on A549 was 106%; in the assay with PC-3 it was 101%; in the assay with TK-10, 96.1%; with CCRF-CEM, 103%; in the assay on Hs-578T, 98.8%; in the assay on HL-60(TB), 98.9%. Further, the growth at 10 µM came out at 104% in the assay on K562; 104% in the assay on MOLT-4; 96.5% in the assay with MCF7; 108% with HCT-116; 104% with SW-620; 85.4% in the assay on UO-31. Also, the growth at 10 µM in the assay on COLO 205 is 115%; in the assay with SK-MEL-5, 101%; with IGROV-1, 104%; in the assay on U-251 it was 100%; in the assay on CAKI-1, 90.9%; with HT-29, 107%. Moreover, the growth at 10 µM with NCI-H226 came out at 102%; in the assay with SNB-75, 78.5%; with SF-539, 94.7%; in the assay with MDA-MB-468, 114%; in the assay with MDA-MB-435, 105%; in the assay on M14 it was 110%.

Source of the values: ChEMBL document CHEMBL4406880, “Design, synthesis, and bioactivity of dihydropyrimidine derivatives as kinesin spindle protein inhibitors” (Bioorg Med Chem, 2019).
